Data: ChEMBL document CHEMBL3826882, “Discovery of 1-((2R,4aR,6R,7R,7aR)-2-Isopropoxy-2-oxidodihydro-4H,6H-spiro[furo[3,2-d][1,3,2]dioxaphosphinine-7,2'-oxetan]-6-yl)pyrimidine-2,4(1H,3H)-dione (JNJ-54257099), a 3'-5'-Cyclic Phosphate Ester Prodrug of 2'-Deoxy-2'-Spirooxetane Uridine Triphosphate Useful for HCV Inhibition” (J Med Chem, 2016)
Blank lines part the entries; values can stand above or below the compound they belong to.

Columns and labels:
Hepatocyte [1] = test: Prodrug conversion in mouse primary hepatocytes assessed as 2'-deoxy-2'-spirooxetane uridine triphosphate level per million cells at 2 uM after 24 hrs using radiolabelled compound by LC-MS/MS analysis; type: ADME, cell-based
In short: (§1)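 Study A: fresh primary hepatocyte cultures from mouse, rat, dog and human incubated with tritiated prodrug at 2 or 62.5 µM for 4 or 24 h. Triphosphate in cell lysates reported as pmol/million hepatocytes. Duplicate or single measurements.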

Hepatocyte [2] = test: Prodrug conversion in rat primary hepatocytes assessed as 2'-deoxy-2'-spirooxetane uridine triphosphate level per million cells at 62.5 uM after 24 hrs using radiolabelled compound by LC-MS/MS analysis; type: ADME, cell-based; in short: as §1
[3] = Prodrug conversion in dog primary hepatocytes assessed as 2'-deoxy-2'-spirooxetane uridine triphosphate level per million cells at 2 uM after 4 hrs using radiolabelled compound by LC-MS/MS analysis; type: ADME, cell-based, Canis lupus familiaris, Hepatocyte; in short: as §1
Hepatocyte [4] = test: Stability in rat primary hepatocyte supernatant assessed as parent compound level at 2 uM after 4 to 24 hrs using radiolabeled compound by HPLC analysis; type: ADME, cell-based; settings: hepatocytes
Hepatocyte [5] = test: Drug metabolism in mouse primary hepatocyte supernatant assessed as 1-((4R,5R,7R,8R)-8-hydroxy-7-(hydroxymethyl)-1,6-dioxaspiro[3.4]octan-5-yl)pyrimidine-2,4(1H,3H)-dione formation at 2 to 62.5 uM after 4 to 24 hrs using radiolabeled compound by HPLC analysis; type: ADME, cell-based; settings: hepatocytes
In short: (§2)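 Fresh primary hepatocyte cultures incubated with tritiated prodrug (5'-[3H]) at 2 and 62.5 µM for 4 and 24 h. Supernatants taken after protein precipitation and profiled by HPLC with radioactivity detection. Cell lysates profiled for metabolites by radio-LC. Cyclic monophosphate also measured by LC/MS/MS.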

Hepatocyte [6] = test: Drug metabolism in rat primary hepatocytes assessed as ((4R,5R,7R,8R)-5-(2,4-dioxo-3,4-dihydropyrimidin-1(2H)-yl)-8-hydroxy-1,6-dioxaspiro[3.4]octan-7-yl)methyl dihydrogen phosphate formation at 2 to 62.5 uM after 24 hrs using radiolabeled compound by LC-MS/MS analysis; type: ADME, cell-based; in short: as §2
[7] = Drug metabolism in dog primary hepatocytes assessed as ((4R,5R,7R,8R)-5-(2,4-dioxo-3,4-dihydropyrimidin-1(2H)-yl)-8-hydroxy-1,6-dioxaspiro[3.4]octan-7-yl)methyl dihydrogen phosphate formation at 2 to 62.5 uM after 4 hrs using radiolabeled compound by LC-MS/MS analysis; type: ADME, cell-based, Canis lupus familiaris, Hepatocyte
In short: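 Study A: primary cultured hepatocytes (mouse, rat, dog, human) incubated with 2 or 62.5 µM 5'-[3H]-labelled prodrug for 4 and 24 h. Cell lysates were analysed for triphosphate. Supernatants were protein-precipitated and profiled by HPLC with radioactivity detection. Cyclic monophosphate was also assessed by LC/MS/MS.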

Hepatitis C virus [8] = test: Antiviral activity against HCV genotype 1a infected in homozygous cDNA-uPA chimeric SCID mouse bearing humanized hepatocytes assessed as change in HCV RNA level in serum at 50 mg/kg, po bid administered through gavage for 7 days by RT-PCR method; type: functional, Hepacivirus hominis, subtype 1a, Hepatocyte
In short: (§3)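 Male chimeric SCID cDNA-uPA+/+ mice with human hepatocyte liver (≥70% replacement by blood human albumin) and serum HCV RNA >1.0×10^6 copies/mL the week before dosing. Oral gavage for 7 days in 20% HP-β-CD, 50-200 mg/kg QD or BID. Serum sampled pre-dose on days 1, 2, 3, 5 and 7. Real-time PCR; mean change in log10 copies/mL, day 7 vs day 1 pre-dose.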

Hepatitis C virus [9] = test: Antiviral activity against HCV genotype 1a infected in homozygous cDNA-uPA chimeric SCID mouse bearing humanized hepatocytes assessed as change in HCV RNA level in serum at 100 mg/kg, po bid administered through gavage for 7 days by RT-PCR method; type: functional, Hepacivirus hominis, subtype 1a, Hepatocyte; in short: as §3
Hepatitis C virus [10] = test: Antiviral activity against HCV genotype 1a infected in homozygous cDNA-uPA chimeric SCID mouse bearing humanized hepatocytes assessed as change in HCV RNA level in serum at 200 mg/kg, po qd administered through gavage for 7 days by RT-PCR method; type: functional, Hepacivirus hominis, subtype 1a, Hepatocyte; in short: as §3
Hepatocyte [11] = test: Prodrug conversion in mouse cryopreserved hepatocytes assessed as 2'-deoxy-2'-spirooxetane uridine triphosphate level per million cells at 10 uM after 2 hrs by LC-MS/MS analysis; type: ADME, cell-based
In short: (§4)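 Plated cryopreserved hepatocytes (study B) incubated with 10 µM unlabeled prodrug for 2, 8 or 24 h. Triphosphate measured in cell lysates and expressed as pmol/million hepatocytes. Quantification limit 2 ng/10^6 cells.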

Hepatocyte [12] = test: Prodrug conversion in rat cryopreserved hepatocytes assessed as 2'-deoxy-2'-spirooxetane uridine triphosphate level per million cells at 10 uM after 8 hrs by LC-MS/MS analysis; type: ADME, cell-based; in short: as §4
Hepatocyte [13] = test: Prodrug conversion in rat cryopreserved hepatocytes assessed as 2'-deoxy-2'-spirooxetane uridine triphosphate level per million cells at 10 uM after 24 hrs by LC-MS/MS analysis; type: ADME, cell-based; in short: as §4
Hepatocyte [14] = test: Drug level in human hepatocytes in presence of CYP3A4 inhibitor ritonavir by LC-MS/MS analysis; type: ADME, cell-based
Hepatocyte [15] = test: Drug level in human hepatocytes in presence of CYP3A4 inhibitor ketoconazole by LC-MS/MS analysis; type: ADME, cell-based
Hepatocyte [16] = test: Drug metabolism in human hepatocytes assessed as ((4R,5R,7R,8R)-5-(2,4-dioxo-3,4-dihydropyrimidin-1(2H)-yl)-8-hydroxy-1,6-dioxaspiro[3.4]octan-7-yl)methyl dihydrogen phosphate formation in presence of PDE4 inhibitor rolipram by LC-MS/MS analysis; type: ADME, cell-based
[17] = Tmax in mouse plasma at 50 mg/kg, po; type: ADME, organism-based
In short: (§5)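 Single oral dose of 50 mg/kg formulated in 20% HP-β-cyclodextrin. Prodrug and its triphosphate were measured in plasma and liver (ng/mL or ng/g) over time, and Cmax, tmax, AUC, tlast and t1/2 were derived. For some analytes, data from two independent studies are reported.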

[18] = Half life in mouse plasma at 50 mg/kg, po; type: ADME, organism-based
In short: (§6)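 Single oral dose of 50 mg/kg in 20% HP-β-cyclodextrin. Prodrug and triphosphate measured in plasma and liver over time (tlast 6–30 h). Half-life, Cmax, tmax and AUC0-last derived; liver/plasma ratio taken from AUC0-last. Prodrug data pooled from two independent studies.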

[19] = Tmax in mouse liver at 50 mg/kg, po; type: ADME, organism-based; in short: as §5
Liver [20] = test: Cmax in mouse liver assessed as 2'-deoxy-2'-spirooxetane uridine triphosphate at 50 mg/kg, po; type: ADME, organism-based; parameters: dose 50 mg/kg, route oral; settings: in vivo
Liver [21] = test: Tmax in mouse liver assessed as 2'-deoxy-2'-spirooxetane uridine triphosphate at 50 mg/kg, po; type: ADME, organism-based; settings: in vivo; in short: as §5
[22] = Half life in rat plasma at 50 mg/kg, po; type: ADME, organism-based; in short: as §6
[23] = Tmax in dog plasma at 50 mg/kg, po; type: ADME, organism-based, Canis lupus familiaris; in short: as §5
[24] = AUC (0 to last) in dog plasma at 50 mg/kg, po; type: ADME, organism-based, Canis lupus familiaris; parameters: dose 50 mg/kg, route oral, time 0 - last
In short: (§7)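 Oral dose 50 mg/kg, formulated in 20% HP-β-cyclodextrin. Prodrug and triphosphate were measured in plasma and liver (ng/mL or ng/g). Parameters derived were Cmax, tmax, AUC0-last, AUC0-inf and t1/2. Some prodrug data come from two independent studies.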

[25] = Half life in dog plasma at 50 mg/kg, po; type: ADME, organism-based, Canis lupus familiaris; in short: as §6
[26] = AUC (0 to infinity) in dog plasma at 50 mg/kg, po; type: ADME, organism-based, Canis lupus familiaris; parameters: dose 50 mg/kg, time infinity, route oral; in short: as §7
[27] = Cmax in dog liver at 50 mg/kg, po; type: ADME, organism-based, Canis lupus familiaris; parameters: dose 50 mg/kg, route oral
Liver [28] = test: AUC (0 to last) in dog liver assessed as 2'-deoxy-2'-spirooxetane uridine triphosphate at 50 mg/kg, po; type: ADME, organism-based, Canis lupus familiaris; settings: in vivo; in short: as §7
Liver [29] = test: Tlast in dog liver assessed as 2'-deoxy-2'-spirooxetane uridine triphosphate at 50 mg/kg, po; type: ADME, organism-based, Canis lupus familiaris; settings: in vivo; in short: as §5

Drug metabolism (Hepatocyte [1]): 0.049 pmol
Drug metabolism (Hepatocyte [2]): 0.39 pmol
Drug metabolism [3]: 0.005 pmol
Stability (Hepatocyte [4]): Stable
Drug metabolism (Hepatocyte [5]): metabolite_detected
Drug metabolism (Hepatocyte [6]): metabolite_detected
Drug metabolism [7]: metabolite_detected
Structure (SMILES): [3H]C1O[P@](=O)(OC(C)C)O[C@@H]2[C@@H]1O[C@@H](n1ccc(=O)[nH]c1=O)[C@@]21CCO1 (some centres undefined)

Structure (SMILES): CC(C)O[P@@]1(=O)OC[C@H]2O[C@@H](n3ccc(=O)[nH]c3=O)[C@@]3(CCO3)[C@@H]2O1
Activity (Hepatitis C virus [8]): -0.45
Activity (Hepatitis C virus [9]): -1.17
Activity (Hepatitis C virus [10]): -0.64
Drug metabolism (Hepatocyte [11]): 0.538 pmol
Drug metabolism (Hepatocyte [12]): 0.308 pmol
Drug metabolism (Hepatocyte [13]): 0.231 pmol
Drug uptake (Hepatocyte [14]): Active
Drug uptake (Hepatocyte [15]): Active
Drug metabolism (Hepatocyte [16]): metabolite_detected
Tmax [17]: 30 min
half-life [18]: 264 min
Tmax [19]: 1 h
Cmax (Liver [20]): 13633 ng/g
Tmax (Liver [21]): 2 h
half-life [22]: 288 min
Tmax [23]: 1.5 h
AUC(0-t) [24]: 25600 ng·h/mL
half-life [25]: 438 min
AUC(0-inf) [26]: 29100 ng·h/mL
Cmax [27]: 5030 ng/g
AUClast (Liver [28]): 223803 ng·h/g
Tlast (Liver [29]): 24 h
